Bioassay records from PubChem BioAssay.
An excerpt weighted towards active compounds, which were near 0.81% of everything screened.
SDO1 yeast rescue = growth rescue of sdo1-depleted yeast, primary screen, S. cerevisiae, bone marrow failure model; z-score at 10 µM; 0.21% of 140,000 active; S. cerevisiae sdo1-depleted JHY4D growth rescue, OD600 30 h; hits give high values; pdr5 snq2 efflux-pump mutant strain; AID 817, 2007;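 active = z-score above 3 at both the 24 hr and the 30 hr optical density reads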
TNF death inh = inhibitors of TNF-alpha triggered necroptosis, primary screen, cell-based, Jurkat FADD-/-, single concentration. Jurkat FADD-/- TNF necroptosis rescue, ATP luminescence, 24 h; 0 = TNF only, 100 = no-TNF cells. activation (protection from cell death), % at 10 µM. 0.068% of 220,000 active. AID 463075, 2010;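 active = activation, meaning protection from cell death, of at least 50% relative to plate controls; inactive = activation below 50%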;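 note: necroptosis triggered by 40 ng/mL TNF-alpha added together with compound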
L929 necroptosis = inhibitors of zVAD-triggered necroptosis, primary screen, L929 cells. L929 zVAD necroptosis rescue, ATP luminescence, 24 h; with zVAD 60 µM. viability rescue, % at 10 µM. 0.38% of 220,000 active. AID 1377, 2008;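 active = activation, scaled between plate controls, above about 75%, limit read from the data; inactive = activation under that limit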
TNAP act hi DEA = TNAP activators at high phosphate acceptor level, primary screen, biochemical, luminescence, uHTS; Alkaline phosphatase, tissue-nonspecific isozyme (Homo sapiens), P05186; activation factor at 20 µM; 200,000 tested, under 10 active; purified TNAP, CDP-star luminescence, 1 M DEA, 30 min; hits give high values; 0 = EDTA background, 1 = DMSO-only activity;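 active = activation factor at least 2 at 20 µM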
Target sequence (P05186 whole entry, looked up): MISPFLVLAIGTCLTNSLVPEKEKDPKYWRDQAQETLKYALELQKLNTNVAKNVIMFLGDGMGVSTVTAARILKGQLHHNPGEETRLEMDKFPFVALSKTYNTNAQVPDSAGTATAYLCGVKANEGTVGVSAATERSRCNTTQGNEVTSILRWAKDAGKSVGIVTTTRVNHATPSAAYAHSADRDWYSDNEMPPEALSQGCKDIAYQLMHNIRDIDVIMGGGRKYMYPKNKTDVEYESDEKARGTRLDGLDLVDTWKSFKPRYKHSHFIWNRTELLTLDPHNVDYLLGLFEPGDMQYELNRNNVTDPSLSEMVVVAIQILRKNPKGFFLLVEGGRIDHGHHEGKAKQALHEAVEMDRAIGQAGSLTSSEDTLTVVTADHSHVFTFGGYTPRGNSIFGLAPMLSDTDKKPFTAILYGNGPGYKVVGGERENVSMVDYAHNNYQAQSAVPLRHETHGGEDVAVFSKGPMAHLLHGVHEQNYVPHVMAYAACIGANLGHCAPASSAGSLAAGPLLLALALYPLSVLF
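Measured by: Luminescent substrate turnover signal | Test system: Human TNAP | Input: TNAP 1/800 final | Dosing: 20 µM single point | Schedule: 30 min, room temperature | Controls: EDTA wells as negative control, DMSO wells as positive control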
TNAP inh no acc = human TNAP enzyme inhibitors, primary screen, biochemical, luminescent, no phosphate acceptor, uHTS. purified TNAP, CDP-star luminescence, 30 min. inhibition, % at 20 µM. 0.26% of 200,000 active. AID 1012, 2008;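 active = tissue-nonspecific alkaline phosphatase inhibition above about 50% at 20 µM in the single-dose screen, limit read from the data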
TNAP inh hiacc = human TNAP enzyme inhibitors, primary screen, biochemical, luminescent, high phosphate acceptor level, uHTS; AID 1135, 2008; Alkaline phosphatase, tissue-nonspecific isozyme (Homo sapiens), P05186; 0.03% of 200,000 active; inhibition, % at 20 µM; purified TNAP, CDP-star luminescence, 1 M DEA;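 active = over 50% inhibition of tissue-nonspecific alkaline phosphatase at 20 µM in the single-dose screen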
zVAD necrop conf = inhibitors of zVAD-triggered necroptosis in L929, confirmation, L929 cells, duplicate runs. shares compounds with L929 necroptosis. L929 zVAD-induced necroptosis rescue, ATP luminescence, 24 h. activation (protection from necroptosis), % at 10 µM. 16% of 760 active;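 active = mean protection from necroptosis of at least 50% over duplicate tests; inactive = mean protection below 50%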
Numbers stand for hits.

How did COc1ccc(/C=C/C(=O)c2ccc[nH]2)cc1OC do in these assays?
SDO1 yeast rescue: inactive; TNF death inh: inactive; L929 necroptosis: 89; TNAP act hi DEA: inactive; TNAP inh no acc: inactive; TNAP inh hiacc: inactive; zVAD necrop conf: inactive

How did O=C(Nc1ccc(N2CCCCC2)cc1)C(Cl)c1ccccc1 (stereo unspecified) do in these assays?
TNF death inh: inactive; L929 necroptosis: 77; TNAP act hi DEA: inactive; TNAP inh no acc: inactive; TNAP inh hiacc: inactive; zVAD necrop conf: inactive

How did O=C(CCNC(=O)c1ccco1)Nc1ccc(N2CCOCC2)cc1 do in these assays?
TNF death inh: inactive; L929 necroptosis: inactive; TNAP act hi DEA: inactive; TNAP inh no acc: inactive; TNAP inh hiacc: inactive

How did O=C(NC12CC3CC(CC(C3)C1)C2)c1ccc(-c2ccc(Br)cc2)o1 do in these assays?
SDO1 yeast rescue: inactive; TNF death inh: inactive; L929 necroptosis: 80; TNAP act hi DEA: inactive; TNAP inh no acc: inactive; TNAP inh hiacc: inactive; zVAD necrop conf: inactive

How did N#Cc1c(N)n[nH]c1-c1cc2c([nH]1)CCCC2 do in these assays?
SDO1 yeast rescue: inactive; TNF death inh: inactive; L929 necroptosis: 88; TNAP act hi DEA: inactive; TNAP inh no acc: inactive; TNAP inh hiacc: inactive; zVAD necrop conf: inactive

What do the screens show for `CCOc1ccc(NC(=O)Nc2ccc(Br)cn2)cc1`?
TNF death inh: inactive; L929 necroptosis: 75; TNAP act hi DEA: inactive; TNAP inh no acc: inactive; TNAP inh hiacc: inactive; zVAD necrop conf: inactive

Results for CN1CCN(c2ccc(CNS(=O)(=O)c3ccc(Cl)cc3)cc2)CC1 ?
TNF death inh: inactive; L929 necroptosis: inactive

Results for O=C(N/N=C/C=C/c1ccccc1)c1cc(C2CC2)[nH]n1 ?
TNF death inh: inactive; L929 necroptosis: 77; zVAD necrop conf: inactive

Results for Cc1ccc(C)c(S(=O)(=O)Nc2ccc(O)c(Sc3ncn[nH]3)c2)c1 ?
TNF death inh: inactive; L929 necroptosis: inactive

Results for CCNC(=O)CC1C(=O)N(CC)C(=S)N1NC(=O)c1cccnc1 (stereo unspecified) ?
TNF death inh: inactive; L929 necroptosis: inactive; TNAP act hi DEA: inactive; TNAP inh no acc: inactive; TNAP inh hiacc: inactive

Results for COc1ccc(C2/C(=C(\O)c3ccc4c(c3)OCCO4)C(=O)C(=O)N2CCCN(C)C)cc1 (stereo unspecified) ?
SDO1 yeast rescue: inactive; TNF death inh: inactive; L929 necroptosis: inactive; TNAP act hi DEA: inactive; TNAP inh no acc: inactive; TNAP inh hiacc: inactive

How did COc1ccc(-c2cc(C(=O)Nc3cc(OC)cc(C(=O)Nc4cccc(C(F)(F)F)c4)c3)[nH]n2)cc1 do in these assays?
TNF death inh: inactive; L929 necroptosis: 79; zVAD necrop conf: inactive

How did Cc1cc(C)cc(NC(=O)Nc2ccc(N3CCCCC3)cc2)c1 do in these assays?
TNF death inh: inactive; L929 necroptosis: 77; zVAD necrop conf: inactive

What do the screens show for `C/C(CC(=O)NC(C)(C)C)=N\NC(N)=S`?
TNF death inh: inactive; L929 necroptosis: inactive; TNAP act hi DEA: inactive; TNAP inh no acc: inactive; TNAP inh hiacc: inactive

What do the screens show for `Cc1ccc(NC(=O)C(OC(=O)c2ccc(NC(N)=O)cc2)c2ccccc2)cc1Cl` (stereo unspecified)?
SDO1 yeast rescue: inactive; TNF death inh: inactive; L929 necroptosis: 85; TNAP act hi DEA: inactive; TNAP inh no acc: inactive; TNAP inh hiacc: inactive; zVAD necrop conf: 70

Results for Cn1ccnc1SCC(=O)Nc1sccc1C#N ?
SDO1 yeast rescue: inactive; TNF death inh: inactive; L929 necroptosis: inactive; TNAP act hi DEA: inactive; TNAP inh no acc: inactive; TNAP inh hiacc: inactive

How did O=C(Nc1cnccn1)Nc1ccc(Cl)cc1Cl do in these assays?
TNF death inh: inactive; L929 necroptosis: 80; TNAP act hi DEA: inactive; TNAP inh no acc: inactive; TNAP inh hiacc: inactive; zVAD necrop conf: inactive
